# Published values from different studies.
# Protocols differ between the studies behind these lines. pIC50: −log10 of the molar value.
# CYP2E1: Cytochrome P450 2E1 (CYP2E1, Homo sapiens, UniProt P05181)
SMILES,target or system,assay,test system,setting,measurement,result
CC(C)(C)OC(=O)CN1C(=O)Cc2c([nH]c3ccc(Br)cc23)-c2ccc(Cl)cc21,J774,"cell growth or viability, WST-1",,24 h,CC50,≤ 100 µM
Nn1nnc2ccccc21,CYP2E1,"enzyme activity, inhibitor, HPLC",,,pIC50,4.42
CC(C)(C)NC(=O)CN1C(=O)Cc2c([nH]c3ccc(Br)cc23)-c2ccc(Cl)cc21,J774,"cell growth or viability, WST-1",,24 h,CC50,≥ 100 µM
CCN(CC)C(=S)S,CYP2E1,"enzyme activity, inhibitor","human, liver microsomes",50 µM,inhibition,75%
C[C@@H](c1ccc2nccn2c1)n1nnc2ncc(-c3cnn(C)c3)nc21,CYP2E1,"enzyme activity, inhibitor","human, liver microsomes",pH 7.4,pIC50,4.00
Cn1ccc(COc2cnc(C(N)=O)cc2-c2ccc(O[11CH3])cc2F)n1,,,"male mouse, pancreas","intravenous, 2.5 MBq, 1 h",tracer uptake,5.87 %ID/g
CC1COc2ccccc2N1C(=O)C(Cl)Cl (centres unmarked),,metabolic stability,"female monkey, liver microsomes","5 µM, pH 7.4",microsomal CLint,1400 µL/min/mg
O=c1[nH]c2scc(-c3ccccc3)c2c(=O)n1O,HFF,"cell growth or viability, MTS",,"10 µM, 7 days",viability,90%
CCN(CC)C(=O)[C@@]1(c2ccccc2)C[C@H]1CN,,,"male cynomolgus monkey, plasma","oral, 30 mg/kg",Cmax,5020 ng/mL
O=c1[nH]c2cc(-c3ccc(F)cc3)sc2c(=O)n1O,HFF,"cell growth or viability, MTS",,"10 µM, 7 days",viability,61%
CN(C)C(=O)CN1C(=O)Cc2c([nH]c3ccc(Br)cc23)-c2ccc(Cl)cc21,J774,"cell growth or viability, WST-1",,24 h,CC50,≥ 100 µM
O=c1[nH]c2c(-c3ccccc3)csc2c(=O)n1O,HFF,"cell growth or viability, MTS",,"10 µM, 7 days",viability,130%
Nc1ccc(C=Cc2ccc([125I])cc2)cc1,,,"Swiss mouse, brain","intravenous, 5 µCi, 2 h",tracer uptake,1.12 %ID/g
Cc1csc2c(=O)n(O)c(=O)[nH]c12,HFF,"cell growth or viability, MTS",,"10 µM, 7 days",viability,122%
O=C(CN1C(=O)Cc2c([nH]c3ccc(Br)cc23)-c2ccc(Cl)cc21)N1CCCC1,J774,"cell growth or viability, WST-1",,24 h,CC50,≤ 100 µM
O=c1[nH]c2sc3c(c2c(=O)n1O)CCN(Cc1ccccc1)C3,HFF,"cell growth or viability, MTS",,"10 µM, 7 days",viability,104%
O=C(CCCCCCC(=O)Nc1ccc(CC[18F])cc1)NO,,,"male nude mouse, stomach","intravenous, 1 h, tumour-bearing",tracer uptake,1.5 %ID/g
